Bioassay records as filed in PubChem BioAssay.
rRNA inh HTS = inhibitors of bacterial rRNA selective over humanized ribosomes. E. coli WT GFP vs humanized-ribosome RFP mutants, fluorescence, 24 h; stronger effect = lower value; DMSO median 0, no signal -100. GFP signal change (wild-type ribosome), % (no concentration beside the values). hit rate 1.6% among 350,000. AID 720706;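 active = significant combined selectivity score with lowered wild-type GFP, culture density cut under 30%, mutant RFP and density less affected; inactive = any of these conditions unmet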
F508del corr = CFTR F508del correction in bronchial cells | activity (quench increase), % at 7.58 µM | hit rate 0.36% among 350,000 | CFBE cells, YFP halide quenching; stimulated with forskolin plus potentiator P3; % fluorescence drop versus neutral controls | AID 720511;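 active = mean added fluorescence quench of at least 8% versus neutral control, with both replicates also reaching 8%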;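 also: cells transiently co-express mutant CFTR-F508del with the halide-sensitive YFP; corrector assay measuring rescue of mutant channel to the surface after 24 h compound exposure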
S100A4 MyoIIA = S100A4-myosin IIA interaction inhibition; S100A4/TAMRA-MyoIIA peptide fluorescence polarization; inhibition, % at 10.7 µM; hit rate 0.14% among 360,000; AID 652163;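 active = mean inhibition of at least 70% across replicates, with every replicate also reaching that level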
Target sequence (P26447 whole entry, looked up): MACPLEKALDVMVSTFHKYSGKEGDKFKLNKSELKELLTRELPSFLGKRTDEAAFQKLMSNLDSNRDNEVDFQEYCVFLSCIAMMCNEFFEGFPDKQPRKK
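Compound dosing: one dose per compound; test system: human S100A4 monomer with TAMRA-labelled myosin IIA peptide; probe or stimulus: TAMRA-labelled myosin IIA heavy-chain peptide probe, 5 nM; medium: HEPES buffer with Ca2+, pH 7.2; schedule: 5 min incubation before reading; benchmarks: neutral control DMSO, positive control TFP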
ERAP1 inh = blocks human ERAP1 aminopeptidase activity | recombinant ERAP1, Leu-AMC fluorescence, 60 min | hit rate 0.15% among 340,000 | AID 652197 | inhibition, % at 10.7 µM | Q9NZ08;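 active = mean replicate inhibition of at least 30%, or all replicates individually reaching that 30% level; inactive = mean below 30% and not every replicate reaching it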;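 also: 0% = neutral control wells and 100% = L-leucinethiol positive control wells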
SIRT5 block = inhibitors of human sirtuin-5 desuccinylase; inhibition, % at 15 µM; Purified SirT5, succinyl-peptide AMC, trypsin-coupled fluorescence; hit rate 1.1% among 330,000; in the data active = inhibition above about 15%
Target sequence (Q9NXA8 whole entry, looked up): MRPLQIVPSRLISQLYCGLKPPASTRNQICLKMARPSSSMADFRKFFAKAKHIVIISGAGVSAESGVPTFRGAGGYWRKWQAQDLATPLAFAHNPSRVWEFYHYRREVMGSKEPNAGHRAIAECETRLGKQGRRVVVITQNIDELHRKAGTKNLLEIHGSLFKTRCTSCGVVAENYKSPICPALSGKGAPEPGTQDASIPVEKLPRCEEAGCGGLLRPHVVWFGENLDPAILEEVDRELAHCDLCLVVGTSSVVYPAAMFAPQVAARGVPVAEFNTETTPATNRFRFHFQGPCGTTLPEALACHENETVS
Numbers without * were called inactive. Shown are actives, neighbours in structure and some others; about 3.1% of the full set was active somewhere.

What do the screens show for `CCOc1ccccc1NC(=O)c1cnccn1`?
rRNA inh HTS: 8; F508del corr: 6; S100A4 MyoIIA: 5; ERAP1 inh: 4; SIRT5 block: 3

How did Cc1cc(=O)oc2c(C)c(OC(C)C(=O)NCCCN3CCCC3=O)ccc12 (stereo unspecified) do in these assays?
rRNA inh HTS: 6; F508del corr: 4; S100A4 MyoIIA: 1; ERAP1 inh: -1; SIRT5 block: 26*

What do the screens show for `C[C@@H]1CN([C@@H](C)CO)C(=O)c2cc(NC(=O)c3ccncc3)ccc2O[C@@H](C)CCCCO[C@@H]1CN(C)S(=O)(=O)c1cccs1`?
rRNA inh HTS: -1; F508del corr: 2; S100A4 MyoIIA: -19; ERAP1 inh: 0; SIRT5 block: -1

How did CN(Cc1c(F)cccc1Cl)C(=O)c1ccc(NC(=O)CC2SC(N3CCCCC3)=NC2=O)cc1 (stereo unspecified) do in these assays?
rRNA inh HTS: -1; F508del corr: 11*; S100A4 MyoIIA: 0; ERAP1 inh: 0; SIRT5 block: -2

How did Cc1ccc(S(=O)(=O)Nc2ccc3c(c2)C(=O)N([C@@H](C)CO)C[C@@H](C)[C@@H](CN(C)C(=O)Nc2ccc(C(F)(F)F)cc2)OCCCC[C@@H](C)O3)cc1 do in these assays?
rRNA inh HTS: 6; F508del corr: 4; S100A4 MyoIIA: 0; ERAP1 inh: 1; SIRT5 block: 15*

What do the screens show for `COc1ccccc1S(=O)(=O)N(C)C[C@H]1OCc2ccccc2-c2c(n(C)c3ccccc23)C(=O)N([C@H](C)CO)C[C@@H]1C`?
rRNA inh HTS: 0; F508del corr: -4; S100A4 MyoIIA: 0; ERAP1 inh: -1; SIRT5 block: 15*

What do the screens show for `Cc1ccc(S(=O)(=O)N(C)C[C@H]2OCCCC[C@@H](C)Oc3ccc(NS(=O)(=O)c4ccccc4)cc3C(=O)N([C@@H](C)CO)C[C@@H]2C)cc1`?
rRNA inh HTS: -2; F508del corr: 2; S100A4 MyoIIA: -6; ERAP1 inh: 3; SIRT5 block: 19*

Results for CC1(C)Cc2c(c(-c3ccco3)nc3sc4c(NCCN5CCOCC5)ncnc4c23)CO1 ?
rRNA inh HTS: 8; F508del corr: 9.7*; S100A4 MyoIIA: 33; ERAP1 inh: 0; SIRT5 block: 4

What do the screens show for `CC(C(=O)Nc1ccc(O)cc1)c1cccc(C(=O)c2ccccc2)c1` (stereo unspecified)?
rRNA inh HTS: -37*; F508del corr: -1; S100A4 MyoIIA: -2; ERAP1 inh: -3; SIRT5 block: 2

Results for C[C@@H]1CN([C@H](C)CO)C(=O)Cc2cc(NC(=O)CCCCCC(=O)Nc3ccccc3N)ccc2O[C@H]1CN(C)Cc1ccc(Cl)c(Cl)c1 ?
rRNA inh HTS: -4; F508del corr: -2; S100A4 MyoIIA: -6; ERAP1 inh: -2; SIRT5 block: 7

Results for Cc1ccc(-c2ccc3c(c2)O[C@@H](CN(C)Cc2ccccn2)[C@H](C)CN([C@H](C)CO)S3(=O)=O)cc1 ?
rRNA inh HTS: -10; F508del corr: 16*; S100A4 MyoIIA: 5; ERAP1 inh: -3; SIRT5 block: 9

Results for CCc1cccc(NC(=O)COC(=O)c2cc([N+](=O)[O-])ccc2N2CCOCC2)c1 ?
rRNA inh HTS: 9; F508del corr: 9.1*; S100A4 MyoIIA: -2; ERAP1 inh: 3; SIRT5 block: -8

Results for CC(=O)Nc1ccc2c(c1)C(=Nc1ccc(C)cc1)c1ccccc1-2 ?
rRNA inh HTS: -22*; F508del corr: 5; S100A4 MyoIIA: -5; ERAP1 inh: -1

Results for S=C(NCc1ccc2c(c1)OCO2)NC1CCN(Cc2ccccc2)CC1 ?
rRNA inh HTS: -5; F508del corr: -1; S100A4 MyoIIA: 0; ERAP1 inh: -6; SIRT5 block: 0

How did CCCNC(=O)N(C)C[C@H]1Oc2cc(C#C[C@H](C)O)ccc2S(=O)(=O)N([C@@H](C)CO)C[C@@H]1C do in these assays?
rRNA inh HTS: 5; F508del corr: -2; S100A4 MyoIIA: -9; ERAP1 inh: 0; SIRT5 block: 18*

What do the screens show for `CCCC#Cc1cnc2c(c1)C(=O)N([C@H](C)CO)C[C@H](C)[C@H](CN(C)C(=O)c1ccc(F)cc1)O2`?
rRNA inh HTS: 2; F508del corr: 0; S100A4 MyoIIA: -3; ERAP1 inh: -2; SIRT5 block: 1

What do the screens show for `CNC[C@H]1Oc2ccc(NC(=O)Nc3ccc(OC)cc3)cc2CC(=O)N([C@@H](C)CO)C[C@@H]1C`?
rRNA inh HTS: 5; F508del corr: 0; S100A4 MyoIIA: 6; ERAP1 inh: 0; SIRT5 block: 3

Results for C[C@@H]1CN([C@H](C)CO)C(=O)Cc2cc(NC(=O)CCC(F)(F)F)ccc2O[C@@H]1CN(C)S(C)(=O)=O ?
rRNA inh HTS: 5; F508del corr: 1

How did C[C@@H]1CN([C@H](C)CO)S(=O)(=O)c2ccc(C#Cc3ccccn3)cc2O[C@@H]1CN(C)Cc1cccc(F)c1 do in these assays?
rRNA inh HTS: -12; F508del corr: 0; S100A4 MyoIIA: 1; ERAP1 inh: 3; SIRT5 block: 27*

What do the screens show for `CCCSc1ccc([C@@H]2[C@@H]3C(=O)N(CC)C(=O)[C@@H]3[C@]3(C(=O)OC)CCCCN23)cc1`?
rRNA inh HTS: -7; F508del corr: 4; S100A4 MyoIIA: -2

Results for O=S(=O)(Nc1cccc2ccccc12)c1cccc2nonc12 ?
rRNA inh HTS: -27*; F508del corr: 2; S100A4 MyoIIA: -7; ERAP1 inh: 2; SIRT5 block: -2

Results for CN1[C@@H]2c3ccc(C4=CCCC4)c(=O)n3C[C@H]1[C@H](CO)[C@H]2C(=O)N1CCOCC1 ?
rRNA inh HTS: 5; F508del corr: 0; S100A4 MyoIIA: -1; ERAP1 inh: -1; SIRT5 block: -5

How did CCc1ccc(-c2cc(C(=O)N/N=C/c3ccco3)[nH]n2)cc1 do in these assays?
rRNA inh HTS: -20*; F508del corr: -3; S100A4 MyoIIA: -2; ERAP1 inh: -2; SIRT5 block: -3

How did CC(C)CC#Cc1cnc2c(c1)C(=O)N([C@H](C)CO)C[C@H](C)[C@@H](CN(C)S(=O)(=O)c1cccs1)O2 do in these assays?
rRNA inh HTS: -1; F508del corr: 0; S100A4 MyoIIA: 1; ERAP1 inh: 0; SIRT5 block: 10

How did CC(=O)N1CCc2c(sc(NC(=O)C3COc4ccccc4O3)c2C(N)=O)C1 (stereo unspecified) do in these assays?
rRNA inh HTS: -21; F508del corr: -2; S100A4 MyoIIA: 9; ERAP1 inh: 1; SIRT5 block: 2

How did Cc1cn(CC(=O)NCCCN2CCCC2=O)c(=O)[nH]c1=O do in these assays?
rRNA inh HTS: 7; F508del corr: 0; S100A4 MyoIIA: 2; ERAP1 inh: 1; SIRT5 block: -1
